In ChEMBL document CHEMBL1800057, “Discovery of dual inducible/neuronal nitric oxide synthase (iNOS/nNOS) inhibitor development candidate 4-((2-cyclobutyl-1H-imidazo[4,5-b]pyrazin-1-yl)methyl)-7,8-difluoroquinolin-2(1H)-one (KD7332) part 2: identification of a novel, potent, and selective series of benzimidazole-quinolinone …” (J Med Chem, 2010):

Columns and labels:
[1] = Plasma clearance in mouse at 3 mg/kg, iv and 10 mg/kg, po; assay type: ADME, organism-based
[2] = Volume of distribution at steady state in mouse at 3 mg/kg, iv and 10 mg/kg, po; assay type: ADME, organism-based; settings: in vivo, read-out: Vdss
[3] = Cmax in mouse at 3 mg/kg, iv and 10 mg/kg, po; assay type: ADME, organism-based; settings: in vivo
[4] = AUC in mouse at 3 mg/kg, iv and 10 mg/kg, po; assay type: ADME, organism-based; settings: plasma
[5] = Half life in mouse at 10 mg/kg, po; assay type: ADME, organism-based; set-up: dose 10 mg/kg, route oral; settings: in vivo
[6] = Oral bioavailability in mouse at 10 mg/kg; assay type: ADME, organism-based; settings: in vivo
[7] = target: Nitric oxide synthase, inducible (Homo sapiens, UniProt P35228); experiment: Inhibition of human iNOS expressed in HEK293 cells assessed as inhibition of nitric oxide production after 18 hrs using 2,3-diaminonaphthalene by fluorescence assay; assay type: cell-based
Chain of Nitric oxide synthase, inducible (Homo sapiens, UniProt P35228) (P35228 whole entry): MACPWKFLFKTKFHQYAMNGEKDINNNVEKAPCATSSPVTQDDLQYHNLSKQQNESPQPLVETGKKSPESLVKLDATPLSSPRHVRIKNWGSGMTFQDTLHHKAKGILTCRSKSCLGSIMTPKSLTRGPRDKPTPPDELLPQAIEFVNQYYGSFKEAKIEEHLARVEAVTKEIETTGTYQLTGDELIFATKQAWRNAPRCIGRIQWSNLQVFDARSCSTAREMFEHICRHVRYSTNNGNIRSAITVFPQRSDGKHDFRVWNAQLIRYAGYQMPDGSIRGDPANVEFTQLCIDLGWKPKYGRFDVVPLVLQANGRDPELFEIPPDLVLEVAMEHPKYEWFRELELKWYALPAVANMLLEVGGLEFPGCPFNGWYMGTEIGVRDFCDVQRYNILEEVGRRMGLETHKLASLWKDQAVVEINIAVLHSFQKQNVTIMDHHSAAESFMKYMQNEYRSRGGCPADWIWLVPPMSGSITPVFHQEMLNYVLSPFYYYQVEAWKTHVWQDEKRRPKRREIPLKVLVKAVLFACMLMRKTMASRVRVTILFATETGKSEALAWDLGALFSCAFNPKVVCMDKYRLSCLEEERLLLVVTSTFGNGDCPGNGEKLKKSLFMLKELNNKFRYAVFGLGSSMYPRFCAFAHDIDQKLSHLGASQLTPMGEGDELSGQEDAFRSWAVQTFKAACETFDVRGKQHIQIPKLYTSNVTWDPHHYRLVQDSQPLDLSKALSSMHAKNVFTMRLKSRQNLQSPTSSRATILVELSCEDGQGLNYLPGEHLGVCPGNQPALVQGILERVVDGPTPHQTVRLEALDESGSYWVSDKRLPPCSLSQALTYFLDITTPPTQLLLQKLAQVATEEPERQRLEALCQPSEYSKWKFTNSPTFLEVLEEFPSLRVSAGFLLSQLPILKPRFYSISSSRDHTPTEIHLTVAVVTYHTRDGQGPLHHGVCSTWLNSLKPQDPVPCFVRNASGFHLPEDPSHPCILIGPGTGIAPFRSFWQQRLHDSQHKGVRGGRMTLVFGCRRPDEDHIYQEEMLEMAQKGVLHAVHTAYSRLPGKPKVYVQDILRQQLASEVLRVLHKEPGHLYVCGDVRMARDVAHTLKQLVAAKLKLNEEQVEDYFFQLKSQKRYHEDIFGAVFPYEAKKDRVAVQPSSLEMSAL
In short: (§1)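 HEK293 cells grown to ~70% confluence in DMEM/10% FBS with pen/strep, transiently transfected with 10 μg human or murine iNOS plasmid plus Fugene 6 for 4 h at 37 °C, 10% CO2. Cells replated at 5e5 cells/mL and dosed with compound at once; 1400W (100 μM final) as positive control. After 18 h, DAN (10 μg/mL final) in HCl (0.1 N final) added for 20 min at room temperature. Fluorescence read after NaOH (0.12 N final).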

[8] = target: T1, Nitric oxide synthase 1 (Homo sapiens, UniProt P29475); experiment: Inhibition of human nNOS expressed in HEK293 cells assessed as inhibition ionomycin induced nitric oxide production incubated for 24 hrs measured after 18 hrs of ionomycin challenge using 2,3-diaminonaphthalene by fluorescence assay; assay type: cell-based
T1 sequence (P29475 whole entry): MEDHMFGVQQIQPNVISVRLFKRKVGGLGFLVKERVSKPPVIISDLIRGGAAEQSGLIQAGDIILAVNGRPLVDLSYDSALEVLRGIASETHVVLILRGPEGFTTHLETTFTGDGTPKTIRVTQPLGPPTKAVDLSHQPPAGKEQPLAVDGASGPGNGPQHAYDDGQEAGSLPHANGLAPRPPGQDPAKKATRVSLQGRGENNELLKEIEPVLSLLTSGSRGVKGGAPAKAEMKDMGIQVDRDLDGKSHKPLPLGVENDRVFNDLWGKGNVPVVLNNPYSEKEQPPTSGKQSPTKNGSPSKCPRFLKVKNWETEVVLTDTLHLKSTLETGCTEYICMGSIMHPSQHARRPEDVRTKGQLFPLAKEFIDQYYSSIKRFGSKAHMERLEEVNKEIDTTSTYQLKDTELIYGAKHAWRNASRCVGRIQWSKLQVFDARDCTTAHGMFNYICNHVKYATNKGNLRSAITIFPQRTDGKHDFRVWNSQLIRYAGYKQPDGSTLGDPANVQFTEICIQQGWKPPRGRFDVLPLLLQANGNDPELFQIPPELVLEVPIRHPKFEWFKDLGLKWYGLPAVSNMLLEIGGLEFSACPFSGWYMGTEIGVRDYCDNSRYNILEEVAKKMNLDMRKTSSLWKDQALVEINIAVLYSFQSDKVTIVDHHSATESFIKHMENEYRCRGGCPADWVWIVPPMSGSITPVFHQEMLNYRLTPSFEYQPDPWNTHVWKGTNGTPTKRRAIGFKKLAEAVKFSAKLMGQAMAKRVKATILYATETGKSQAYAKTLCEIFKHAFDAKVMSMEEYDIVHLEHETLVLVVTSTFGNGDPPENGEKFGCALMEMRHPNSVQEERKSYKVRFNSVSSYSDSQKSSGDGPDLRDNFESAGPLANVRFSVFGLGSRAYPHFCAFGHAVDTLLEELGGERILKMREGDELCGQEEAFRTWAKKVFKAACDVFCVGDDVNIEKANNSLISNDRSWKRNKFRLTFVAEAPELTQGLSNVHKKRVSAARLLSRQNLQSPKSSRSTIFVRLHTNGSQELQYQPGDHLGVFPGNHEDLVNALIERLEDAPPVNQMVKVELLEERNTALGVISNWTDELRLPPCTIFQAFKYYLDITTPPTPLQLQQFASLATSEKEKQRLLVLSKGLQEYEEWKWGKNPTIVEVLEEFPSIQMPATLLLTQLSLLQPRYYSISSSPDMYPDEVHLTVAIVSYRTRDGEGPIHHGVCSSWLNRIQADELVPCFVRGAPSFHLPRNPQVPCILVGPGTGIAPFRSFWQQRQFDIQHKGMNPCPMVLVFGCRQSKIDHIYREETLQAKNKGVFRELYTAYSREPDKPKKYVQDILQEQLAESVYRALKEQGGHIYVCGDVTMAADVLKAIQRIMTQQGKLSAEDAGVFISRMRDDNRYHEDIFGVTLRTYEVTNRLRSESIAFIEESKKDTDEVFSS
In short: (§2)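 HEK293 cells transfected for 4 h at 37 °C with human nNOS (10 μg) or human eNOS (15 μg) plasmid (Fugene 6, 3:1). Cells replated at 5e5 cells/mL and dosed with compound at once; SEITU (100 μM final) as positive control. After 24 h, cells activated with A23187 (83 nM final) for eNOS or ionomycin (30 μM final) for nNOS. NO read 18 h later as nitrite-DAN fluorescence.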

[9] = target: T2, Nitric oxide synthase 3 (Homo sapiens, UniProt P29474); experiment: Inhibition of human eNOS expressed in HEK293 cells assessed as inhibition A23187 induced nitric oxide production incubated for 24 hrs measured after 18 hrs of […] challenge using 2,3-diaminonaphthalene by fluorescence assay; assay type: cell-based; in short: as §2
T2 sequence (P29474 whole entry): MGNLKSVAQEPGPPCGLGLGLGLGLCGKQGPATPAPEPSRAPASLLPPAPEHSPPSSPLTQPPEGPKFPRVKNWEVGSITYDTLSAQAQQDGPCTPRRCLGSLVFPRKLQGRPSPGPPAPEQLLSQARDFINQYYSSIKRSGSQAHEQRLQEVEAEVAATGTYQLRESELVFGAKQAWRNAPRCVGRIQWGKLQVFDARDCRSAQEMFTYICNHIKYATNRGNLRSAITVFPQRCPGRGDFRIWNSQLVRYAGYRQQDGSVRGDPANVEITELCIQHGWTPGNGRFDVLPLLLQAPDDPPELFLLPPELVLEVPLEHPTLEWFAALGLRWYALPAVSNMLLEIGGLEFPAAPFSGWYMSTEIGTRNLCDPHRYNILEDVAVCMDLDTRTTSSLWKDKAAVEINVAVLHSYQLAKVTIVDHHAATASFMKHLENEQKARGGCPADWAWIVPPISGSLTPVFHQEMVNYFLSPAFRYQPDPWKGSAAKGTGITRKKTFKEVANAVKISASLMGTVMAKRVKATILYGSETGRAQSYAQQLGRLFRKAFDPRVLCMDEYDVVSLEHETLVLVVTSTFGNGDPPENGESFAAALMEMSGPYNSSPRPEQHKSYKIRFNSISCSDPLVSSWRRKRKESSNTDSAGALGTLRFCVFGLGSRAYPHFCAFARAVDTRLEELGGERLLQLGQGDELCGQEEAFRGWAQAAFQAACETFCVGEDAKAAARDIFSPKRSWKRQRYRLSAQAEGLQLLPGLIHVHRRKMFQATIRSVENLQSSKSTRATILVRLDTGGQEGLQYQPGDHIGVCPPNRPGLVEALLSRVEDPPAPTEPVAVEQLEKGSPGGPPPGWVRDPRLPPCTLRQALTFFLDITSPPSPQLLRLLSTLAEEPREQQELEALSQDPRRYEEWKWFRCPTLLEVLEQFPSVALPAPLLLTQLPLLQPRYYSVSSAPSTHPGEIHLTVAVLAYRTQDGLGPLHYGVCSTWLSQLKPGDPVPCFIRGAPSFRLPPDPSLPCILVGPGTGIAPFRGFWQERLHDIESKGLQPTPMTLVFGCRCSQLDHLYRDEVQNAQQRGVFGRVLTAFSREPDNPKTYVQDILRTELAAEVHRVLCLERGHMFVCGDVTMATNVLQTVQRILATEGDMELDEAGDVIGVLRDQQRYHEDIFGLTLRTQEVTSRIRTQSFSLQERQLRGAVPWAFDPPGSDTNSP

[10] = system: Liver; experiment: Half life in mouse liver microsomes assessed as formation of oxidation product and glucuronide conjugate; assay type: ADME, Microsome
In short: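 Mouse liver microsomes run under combined phase I oxidation and phase II glucuronide conjugation; half-life reported in minutes.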

[11] = species on record: Homo sapiens; experiment: Ratio of IC50 for human eNOS to EC50 for human iNOS
[12] = species on record: Homo sapiens; experiment: Ratio of IC50 for human nNOS to EC50 for human iNOS
[13] = target: T3, Nitric oxide synthase, inducible (Mus musculus, UniProt P29477); experiment: Inhibition of mouse iNOS expressed in HEK293 cells assessed as inhibition of nitric oxide production after 18 hrs using 2,3-diaminonaphthalene by fluorescence assay; assay type: cell-based; in short: as §1
T3 sequence (P29477 whole entry): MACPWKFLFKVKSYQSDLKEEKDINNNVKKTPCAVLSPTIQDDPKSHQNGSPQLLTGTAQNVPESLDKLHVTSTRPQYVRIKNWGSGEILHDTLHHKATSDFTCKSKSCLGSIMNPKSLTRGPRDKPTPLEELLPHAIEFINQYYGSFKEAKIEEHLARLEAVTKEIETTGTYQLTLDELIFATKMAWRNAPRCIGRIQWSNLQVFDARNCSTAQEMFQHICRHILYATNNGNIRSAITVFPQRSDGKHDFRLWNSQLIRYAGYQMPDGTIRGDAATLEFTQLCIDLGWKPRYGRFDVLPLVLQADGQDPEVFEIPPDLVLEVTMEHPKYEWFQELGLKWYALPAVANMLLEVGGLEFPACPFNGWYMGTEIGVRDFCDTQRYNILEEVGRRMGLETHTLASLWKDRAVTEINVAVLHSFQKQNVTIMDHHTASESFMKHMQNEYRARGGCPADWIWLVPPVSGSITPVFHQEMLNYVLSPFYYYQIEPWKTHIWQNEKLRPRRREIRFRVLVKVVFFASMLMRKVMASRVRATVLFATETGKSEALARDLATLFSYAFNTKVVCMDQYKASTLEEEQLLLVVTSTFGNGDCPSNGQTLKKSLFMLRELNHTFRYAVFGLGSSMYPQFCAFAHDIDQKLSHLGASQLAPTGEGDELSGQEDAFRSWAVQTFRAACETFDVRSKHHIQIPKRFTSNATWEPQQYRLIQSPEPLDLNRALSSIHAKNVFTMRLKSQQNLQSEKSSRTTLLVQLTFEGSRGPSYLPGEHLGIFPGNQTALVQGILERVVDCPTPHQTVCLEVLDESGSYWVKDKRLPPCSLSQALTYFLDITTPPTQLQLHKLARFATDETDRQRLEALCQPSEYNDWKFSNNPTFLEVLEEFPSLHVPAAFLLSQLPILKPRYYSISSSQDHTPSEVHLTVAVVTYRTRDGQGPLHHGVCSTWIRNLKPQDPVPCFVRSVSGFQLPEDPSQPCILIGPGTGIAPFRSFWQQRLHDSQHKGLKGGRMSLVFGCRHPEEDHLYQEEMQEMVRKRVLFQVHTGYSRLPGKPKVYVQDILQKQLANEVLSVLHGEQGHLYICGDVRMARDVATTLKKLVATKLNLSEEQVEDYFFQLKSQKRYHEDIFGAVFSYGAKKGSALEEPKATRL

[14] = system: Mus musculus; experiment: Inhibition of LPS-induced iNOS activation in BALB/c mouse assessed as plasma nitrate levels administered via oral gavage before LPS challenge measured after 6 to 8 hrs using 2,3-diaminonaphthalene by fluorescence assay; assay type: functional
In short: (§3)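 Male BALB/c mice dosed by oral gavage (90% PEG/5% Tween 80/5% PVP + 0.5% w/v CMC) immediately before LPS (10 mg/kg ip in 0.9% NaCl). Mice killed at 6 h. EDTA plasma analysed for nitrate and drug levels; nitrite measured by DAN fluorescence.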

[15] = Half life in mouse at 3 mg/kg, iv and 10 mg/kg, po; settings: in vivo
[16] = target: T4, Nitric oxide synthase 3 (Homo sapiens) (UniProt P29474); experiment: Inhibition of human eNOS expressed in HEK293 cells assessed as inhibition A23187 induced nitric oxide production at 100 uM incubated for 24 hrs measured after 18 hrs of […] challenge using 2,3-diaminonaphthalene by fluorescence assay; assay type: cell-based
T4 sequence (whole entry): T2 sequence (P29474 whole entry)

[17] = system: Mus musculus; experiment: Inhibition of LPS-induced iNOS activation in BALB/c mouse assessed as plasma nitrate levels at 30 mg/kg administered via oral gavage before LPS challenge measured after 6 to 8 hrs using 2,3-diaminonaphthalene by fluorescence assay relative to control; assay type: functional; in short: as §3
[18] = Plasma clearance in rhesus monkey at 3 mg/kg, iv and 10 mg/kg, po; assay type: ADME, organism-based, Macaca mulatta
In short: (§4)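 Rhesus pharmacokinetics: 3 mg/kg iv and 10 mg/kg po, HCl salt. Clp, t1/2, Vdss, Cmax, AUC, oral t1/2 and %F reported.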

[19] = Half life in rhesus monkey at 3 mg/kg, iv and 10 mg/kg, po; assay type: ADME, organism-based, Macaca mulatta; settings: in vivo; in short: as §4
[20] = Volume of distribution at steady state in rhesus monkey at 3 mg/kg, iv and 10 mg/kg, po; assay type: ADME, organism-based, Macaca mulatta; settings: in vivo, read-out: Vdss; in short: as §4
[21] = Cmax in rhesus monkey at 3 mg/kg, iv and 10 mg/kg, po; assay type: ADME, organism-based, Macaca mulatta; settings: in vivo; in short: as §4
[22] = AUC in rhesus monkey at 3 mg/kg, iv and 10 mg/kg, po; assay type: ADME, organism-based, Macaca mulatta; settings: plasma; in short: as §4
[23] = Half life in rhesus monkey at 10 mg/kg, po; assay type: ADME, organism-based, Macaca mulatta; set-up: dose 10 mg/kg, route oral; settings: in vivo
[24] = Bioavailability in rhesus monkey at 3 mg/kg, iv and 10 mg/kg, po; assay type: ADME, organism-based, Macaca mulatta; settings: in vivo; in short: as §4
[25] = target: T1, Nitric oxide synthase 1; experiment: Inhibition of human nNOS expressed in HEK293 cells assessed as inhibition ionomycin induced nitric oxide production at 10 uM incubated for 24 hrs measured after 18 hrs of ionomycin challenge using 2,3-diaminonaphthalene by fluorescence assay; assay type: cell-based

Structure (SMILES)	Cmax [3] [ng/mL]	AUC [4] [ng·h/mL]	half-life [5] [h]	EC50 [7] [nM]	EC50 [8] [nM]	EC50 [9] [nM]	t1/2 [10] [h]	Ratio EC50 [11]	Ratio EC50 [12]	EC50 [13] [nM]	inhibition [16] [%]	inhibition [25] [%]	ED50 [14] [mg/kg]	also measured
Cl.O=c1cc(Cn2c(C3CCC3)nc3nccnc32)c2ccc(F)c(F)c2[nH]1														clearance [18]: 6 mL/min/kg; half-life [19]: 13 h; Vd [20]: 3 L/kg; Cmax [21]: 3300 ng/mL; AUC [22]: 18000 ng·h/mL; half-life [23]: 9 h; bioavailability [24]: 63%
O=c1cc(Cn2c(CC3CCCC3)nc3ccccc32)c2ccc(F)c(F)c2[nH]1				1770	> 10000	> 100000	> 2	> 56	> 6		< 50	< 50		
Cc1ccncc1-c1nc2ccccc2n1Cc1cc(=O)[nH]c2c(F)c(F)ccc12				12000	> 10000	> 100000	> 2	> 8	> 1		< 50	< 50		

More lines, in order of falling EC50 [7], values ahead:

Cmax [3] [ng/mL]	AUC [4] [ng·h/mL]	half-life [5] [h]	EC50 [7] [nM]	EC50 [8] [nM]	EC50 [9] [nM]	t1/2 [10] [h]	Ratio EC50 [11]	Ratio EC50 [12]	EC50 [13] [nM]	inhibition [16] [%]	inhibition [25] [%]	Structure (SMILES)	ED50 [14] [mg/kg]	also measured
14000	19300	2.6	800	650	11300	> 2	14	0.8	4400			CC(C)c1nc2ccccc2n1Cc1cc(=O)[nH]c2c(F)c(F)ccc12	6	clearance [1]: 5.9 mL/min/kg; Vd [2]: 0.7 L/kg; bioavailability [6]: 58%; half-life [15]: 2.1 h
5700	10000	1.4	260	320	5900	> 2	23	1.2	2100			O=c1cc(Cn2c(C3CCC3)nc3ccccc32)c2ccc(F)c(F)c2[nH]1	4	
400	700	1.4	170	1000	> 100000	0.13	> 590	5.9	1800	< 50		CN(C)c1ccnc2c1nc(C1CCC1)n2Cc1cc(=O)[nH]c2c(F)c(F)ccc12		inhibition in vivo at 30 mg/kg [17]: 30%
